Laboratory results: ChEMBL document CHEMBL1781959, “Synthesis and in vitro antitumor activity of substituted quinazoline and quinoxaline derivatives: search for anticancer agent” (Eur J Med Chem, 2011)

Tested on: MDA-MB-231
Assay: Anticancer activity against human MDA-MB-231 cells assessed as cell growth promotion at 10^-5 M after 48 hrs by SRB assay relative to control
Type: functional

With `NS(=O)(=O)c1ccc(NC(=O)c2ccccc2NC(=O)c2ccco2)cc1` as the compound, how does the Activity read?
The Activity was 102%.

Tested on: not listed separately
Assay: Anticancer activity against human […] cells assessed as cell growth promotion at 10^-5 M after 48 hrs by SRB assay relative to control
Type: functional

With `NS(=O)(=O)c1ccc(NC(=O)c2ccccc2NC(=O)c2ccco2)cc1` as the compound, how does the Activity read?
Its Activity is 117.5%.

Tested on: EKVX
Assay: Anticancer activity against human EKVX cells assessed as cell growth promotion at 10^-5 M after 48 hrs by SRB assay relative to control
Type: functional

Which Activity does the source give for `NS(=O)(=O)c1ccc(NC(=O)c2ccccc2NC(=O)c2ccco2)cc1` here?
The Activity was 97.23%.

Tested on: not listed separately
Assay: Anticancer activity against human Hs 578T cells assessed as cell growth promotion at 10^-5 M after 48 hrs by SRB assay relative to control
Type: functional

Which Activity does the source give for `NS(=O)(=O)c1ccc(NC(=O)c2ccccc2NC(=O)c2ccco2)cc1` here?
The Activity was 118%.

Tested on: SK-OV-3
Assay: Anticancer activity against human SKOV3 cells assessed as cell growth promotion at 10^-5 M after 48 hrs by SRB assay relative to control
Type: functional

For `NS(=O)(=O)c1ccc(NC(=O)c2ccccc2NC(=O)c2ccco2)cc1`, which Activity is on record?
The Activity was 110%.

Tested on: SR
Assay: Anticancer activity against human SR cells assessed as cell growth promotion at 10^-5 M after 48 hrs by SRB assay relative to control
Type: functional

For `NS(=O)(=O)c1ccc(NC(=O)c2ccccc2NC(=O)c2ccco2)cc1`, which Activity is on record?
Its Activity is 101.4%.

Tested on: CAKI-1
Assay: Anticancer activity against human Caki1 cells assessed as cell growth promotion at 10^-5 M after 48 hrs by SRB assay relative to control
Type: functional

With `NS(=O)(=O)c1ccc(NC(=O)c2ccccc2NC(=O)c2ccco2)cc1` as the compound, how does the Activity read?
Its Activity is 100%.

Tested on: MDA-MB-435
Assay: Anticancer activity against human MDA-MB-435 cells assessed as cell growth promotion at 10^-5 M after 48 hrs by SRB assay relative to control
Type: functional

Which Activity does the source give for `NS(=O)(=O)c1ccc(NC(=O)c2ccccc2NC(=O)c2ccco2)cc1` here?
Its Activity is 107.2%.

Tested on: UO-31
Assay: Anticancer activity against human UO31 cells assessed as cell growth promotion at 10^-5 M after 48 hrs by SRB assay relative to control
Type: functional

For `NS(=O)(=O)c1ccc(NC(=O)c2ccccc2NC(=O)c2ccco2)cc1`, which Activity is on record?
Its Activity is 104%.

Tested on: NCI-H460
Assay: Anticancer activity against human NCI-H460 cells assessed as cell growth promotion at 10^-5 M after 48 hrs by SRB assay relative to control
Type: functional

With `NS(=O)(=O)c1ccc(NC(=O)c2ccccc2NC(=O)c2ccco2)cc1` as the compound, how does the Activity read?
The Activity was 115.5%.

Tested on: NCI/ADR-RES
Assay: Anticancer activity against human NCI/ADR-RES cells assessed as cell growth promotion at 10^-5 M after 48 hrs by SRB assay relative to control
Type: functional

With `NS(=O)(=O)c1ccc(NC(=O)c2ccccc2NC(=O)c2ccco2)cc1` as the compound, how does the Activity read?
Its Activity is 111%.

Tested on: A498
Assay: Anticancer activity against human A498 cells assessed as cell growth promotion at 10^-5 M after 48 hrs by SRB assay relative to control
Type: functional

With `NS(=O)(=O)c1ccc(NC(=O)c2ccccc2NC(=O)c2ccco2)cc1` as the compound, how does the Activity read?
Its Activity is -23%.

Tested on: UACC-257
Assay: Anticancer activity against human UACC257 cells assessed as cell growth promotion at 10^-5 M after 48 hrs by SRB assay relative to control
Type: functional

Which Activity does the source give for `NS(=O)(=O)c1ccc(NC(=O)c2ccccc2NC(=O)c2ccco2)cc1` here?
Its Activity is 100.1%.

Tested on: SF-268
Assay: Anticancer activity against human SF268 cells assessed as cell growth promotion at 10^-5 M after 48 hrs by SRB assay relative to control
Type: functional

For `NS(=O)(=O)c1ccc(NC(=O)c2ccccc2NC(=O)c2ccco2)cc1`, which Activity is on record?
Its Activity is 98.43%.

Tested on: SNB-19
Assay: Anticancer activity against human SNB19 cells assessed as cell growth promotion at 10^-5 M after 48 hrs by SRB assay relative to control
Type: functional

Which Activity does the source give for `NS(=O)(=O)c1ccc(NC(=O)c2ccccc2NC(=O)c2ccco2)cc1` here?
Its Activity is 110.7%.

Tested on: CCRF-CEM
Assay: Anticancer activity against human CCRF-CEM cells assessed as cell growth promotion at 10^-5 M after 48 hrs by SRB assay relative to control
Type: functional

Which Activity does the source give for `NS(=O)(=O)c1ccc(NC(=O)c2ccccc2NC(=O)c2ccco2)cc1` here?
The Activity was 98.87%.

Tested on: HCT-116
Assay: Anticancer activity against human HCT116 cells assessed as cell growth promotion at 10^-5 M after 48 hrs by SRB assay relative to control
Type: functional

With `NS(=O)(=O)c1ccc(NC(=O)c2ccccc2NC(=O)c2ccco2)cc1` as the compound, how does the Activity read?
Its Activity is 109.7%.

Tested on: OVCAR-3
Assay: Anticancer activity against human OVCAR3 cells assessed as cell growth promotion at 10^-5 M after 48 hrs by SRB assay relative to control
Type: functional

For `NS(=O)(=O)c1ccc(NC(=O)c2ccccc2NC(=O)c2ccco2)cc1`, which Activity is on record?
The Activity was 108%.

Tested on: Malme-3M
Assay: Anticancer activity against human MALME-3M cells assessed as cell growth promotion at 10^-5 M after 48 hrs by SRB assay relative to control
Type: functional

With `NS(=O)(=O)c1ccc(NC(=O)c2ccccc2NC(=O)c2ccco2)cc1` as the compound, how does the Activity read?
Its Activity is 118.8%.

Tested on: SW-620
Assay: Anticancer activity against human SW620 cells assessed as cell growth promotion at 10^-5 M after 48 hrs by SRB assay relative to control
Type: functional

Which Activity does the source give for `NS(=O)(=O)c1ccc(NC(=O)c2ccccc2NC(=O)c2ccco2)cc1` here?
The Activity was 101.9%.

Tested on: HOP-62
Assay: Anticancer activity against human HOP62 cells assessed as cell growth promotion at 10^-5 M after 48 hrs by SRB assay relative to control
Type: functional

With `NS(=O)(=O)c1ccc(NC(=O)c2ccccc2NC(=O)c2ccco2)cc1` as the compound, how does the Activity read?
Its Activity is 106%.

Tested on: SK-MEL-5
Assay: Anticancer activity against human SK-MEL-5 cells assessed as cell growth promotion at 10^-5 M after 48 hrs by SRB assay relative to control
Type: functional

With `NS(=O)(=O)c1ccc(NC(=O)c2ccccc2NC(=O)c2ccco2)cc1` as the compound, how does the Activity read?
The Activity was 108.4%.

Tested on: K562
Assay: Anticancer activity against human K562 cells assessed as cell growth promotion at 10^-5 M after 48 hrs by SRB assay relative to control
Type: functional

With `NS(=O)(=O)c1ccc(NC(=O)c2ccccc2NC(=O)c2ccco2)cc1` as the compound, how does the Activity read?
Its Activity is 95.39%.

Tested on: RXF 393
Assay: Anticancer activity against human RXF393 cells assessed as cell growth promotion at 10^-5 M after 48 hrs by SRB assay relative to control
Type: functional

For `NS(=O)(=O)c1ccc(NC(=O)c2ccccc2NC(=O)c2ccco2)cc1`, which Activity is on record?
The Activity was 113%.

Tested on: HCT-15
Assay: Anticancer activity against human HCT15 cells assessed as cell growth promotion at 10^-5 M after 48 hrs by SRB assay relative to control
Type: functional

With `NS(=O)(=O)c1ccc(NC(=O)c2ccccc2NC(=O)c2ccco2)cc1` as the compound, how does the Activity read?
Its Activity is 105.5%.

Tested on: NCI-H23
Assay: Anticancer activity against human NCI-H23 cells assessed as cell growth promotion at 10^-5 M after 48 hrs by SRB assay relative to control
Type: functional

With `NS(=O)(=O)c1ccc(NC(=O)c2ccccc2NC(=O)c2ccco2)cc1` as the compound, how does the Activity read?
The Activity was 110.8%.

Tested on: HL-60(TB)
Assay: Anticancer activity against human HL-60(TB) cells assessed as cell growth promotion at 10^-5 M after 48 hrs by SRB assay relative to control
Type: functional
Summary of the method: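 NCI-60 single-dose screen: compound at 10^-5 M, 48 h at 37 °C, 5% CO2; cells grown in RPMI 1640 with 5% FBS and 2 mM L-glutamine, pre-incubated 24 h before dosing. Adherent cells fixed with cold TCA; endpoint is sulforhodamine B protein staining. Percent growth of treated cells is reported relative to untreated control.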

For `NS(=O)(=O)c1ccc(NC(=O)c2ccccc2NC(=O)c2ccco2)cc1`, which Activity is on record?
The Activity was 93.06%.

Tested on: 786-0
Assay: Anticancer activity against human 786-0 cells assessed as cell growth promotion at 10^-5 M after 48 hrs by SRB assay relative to control
Type: functional

With `NS(=O)(=O)c1ccc(NC(=O)c2ccccc2NC(=O)c2ccco2)cc1` as the compound, how does the Activity read?
Its Activity is 108%.

Tested on: M14
Assay: Anticancer activity against human M14 cells assessed as cell growth promotion at 10^-5 M after 48 hrs by SRB assay relative to control
Type: functional

With `NS(=O)(=O)c1ccc(NC(=O)c2ccccc2NC(=O)c2ccco2)cc1` as the compound, how does the Activity read?
The Activity was 113.1%.

Tested on: MOLT-4
Assay: Anticancer activity against human MOLT4 cells assessed as cell growth promotion at 10^-5 M after 48 hrs by SRB assay relative to control
Type: functional

For `NS(=O)(=O)c1ccc(NC(=O)c2ccccc2NC(=O)c2ccco2)cc1`, which Activity is on record?
The Activity was 87.33%.

Tested on: U-251
Assay: Anticancer activity against human U251 cells assessed as cell growth promotion at 10^-5 M after 48 hrs by SRB assay relative to control
Type: functional

Which Activity does the source give for `NS(=O)(=O)c1ccc(NC(=O)c2ccccc2NC(=O)c2ccco2)cc1` here?
Its Activity is 99.55%.

Tested on: UACC-62
Assay: Anticancer activity against human UACC62 cells assessed as cell growth promotion at 10^-5 M after 48 hrs by SRB assay relative to control
Type: functional

With `NS(=O)(=O)c1ccc(NC(=O)c2ccccc2NC(=O)c2ccco2)cc1` as the compound, how does the Activity read?
Its Activity is 107%.

Tested on: SN12C
Assay: Anticancer activity against human SN12C cells assessed as cell growth promotion at 10^-5 M after 48 hrs by SRB assay relative to control
Type: functional

With `NS(=O)(=O)c1ccc(NC(=O)c2ccccc2NC(=O)c2ccco2)cc1` as the compound, how does the Activity read?
The Activity was 105%.

Tested on: T47D
Assay: Anticancer activity against human T47D cells assessed as cell growth promotion at 10^-5 M after 48 hrs by SRB assay relative to control
Type: functional

Which Activity does the source give for `NS(=O)(=O)c1ccc(NC(=O)c2ccccc2NC(=O)c2ccco2)cc1` here?
The Activity was 103%.

Tested on: HT-29
Assay: Anticancer activity against human HT-29 cells assessed as cell growth promotion at 10^-5 M after 48 hrs by SRB assay relative to control
Type: functional

With `NS(=O)(=O)c1ccc(NC(=O)c2ccccc2NC(=O)c2ccco2)cc1` as the compound, how does the Activity read?
The Activity was 99.28%.

Tested on: OVCAR-5
Assay: Anticancer activity against human OVCAR5 cells assessed as cell growth promotion at 10^-5 M after 48 hrs by SRB assay relative to control
Type: functional

Which Activity does the source give for `NS(=O)(=O)c1ccc(NC(=O)c2ccccc2NC(=O)c2ccco2)cc1` here?
The Activity was 99.82%.

Tested on: NCI-H322M
Assay: Anticancer activity against human NCI-H322M cells assessed as cell growth promotion at 10^-5 M after 48 hrs by SRB assay relative to control
Type: functional

With `NS(=O)(=O)c1ccc(NC(=O)c2ccccc2NC(=O)c2ccco2)cc1` as the compound, how does the Activity read?
The Activity was 119.5%.

Tested on: KM12
Assay: Anticancer activity against human KM12 cells assessed as cell growth promotion at 10^-5 M after 48 hrs by SRB assay relative to control
Type: functional

For `NS(=O)(=O)c1ccc(NC(=O)c2ccccc2NC(=O)c2ccco2)cc1`, which Activity is on record?
Its Activity is 108.4%.
